The source of these data is ChEMBL document CHEMBL3739264, “Synthesis and bio-evaluation of novel quinolino-stilbene derivatives as potential anticancer agents” (Bioorg Med Chem, 2015).

Test [1] deals with MCF7. In words: Antiproliferative activity against human MCF7 cells after 72 hrs by SRB assay. Format: functional, cell-based. As to conditions: MCF7, 72 h. The method in brief:
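Cells seeded at 4,000-5,000/well for 16 h, then exposed 72 h to serial dilutions of compound in DMSO; sham DMSO as 100% and TCA-treated wells as 0%. IC50 from sigmoidal dose-response curves; two biological replicates, four technical each.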

Test [2] relates to MDA-MB-231. In words: Antiproliferative activity against human MDA-MB-231 cells after 72 hrs by SRB assay. It is filed as functional, cell-based. The note with it: MDA-MB-231, 72 h. The method in brief:
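Cells seeded at 4,000-5,000/well for 16 h, then exposed 72 h to serial dilutions of compound in DMSO; sham DMSO as 100% and TCA-treated wells as 0%. Fixed in 10% TCA at 4°C for 1 h, stained with 0.4% SRB for 30 min, dye solubilised in 10 mmol Tris pH 10.5, read at 540 nm. IC50 from sigmoidal dose-response curves; two biological replicates, four technical each.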
On the technique in general: Sulforhodamine B stains cellular protein and so reports cell mass.

Test [3] in a line: Cell cycle arrest in human MCF10A cells assessed as accumulation at sub-G1 phase at 6 uM after 24 hrs by flow cytometry analysis relative to control. Format: functional, cell-based. As to conditions: MCF-10A. Summed up: (§1)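 About 1 × 10^6 cells per plate seeded overnight, then treated with compound and harvested at set times. Cells fixed in 75% ethanol at -20°C for 12-24 h and stained 1 h with 100 µg/ml PI, 100 µg/ml RNase A and 0.3% NP-40 in PBS. DNA content measured by flow cytometry; phase fractions compared with sham-treated cells.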

Test [4] deals with HeLa. The test can be described thus: Cell cycle arrest in human HeLa cells assessed as accumulation at G0-G1 phase at 6 uM after 48 hrs by flow cytometry analysis relative to control. Format: functional. The method in brief: as §1
(A flow cytometer gives signals particle by particle.)

For test [5], the system named is MDA-MB-231. The test can be described thus: Cell cycle arrest in human MDA-MB-231 cells assessed as accumulation at sub-G1 phase at 6 uM after 12 hrs by flow cytometry analysis relative to control. Format: functional. Summed up:
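Cells seeded overnight at about 1 × 10^6 per plate, treated next morning, and harvested at set times. Fixed in 75% ethanol at -20°C for 12-24 h, then stained 1 h in PBS with 0.3% NP-40, 100 µg/ml RNase A and 100 µg/ml propidium iodide. Phase distribution read from DNA content by flow cytometry against sham-treated cells.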

The IC50 is the concentration that inhibits the measured activity by half. A low value points to greater potency. In the case of `FC(F)(F)c1cccc(/C=C\c2cc3ccccc3nc2Cl)c1`, the figures for the IC50 in test [1] and in test [2] were 3.53 µM and 3.75 µM, respectively. Further, the Activity in test [3] was determined as 7.3%; in test [4], 20.8%; in test [5] it was 8.5%.
